# Tests used:
# [1] = tested on: Candida albicans; assay: Antifungal activity against Candida albicans ATCC 10231 after 48 hrs by broth microdilution technique; format: functional; conditions: ATCC 10231, 48 h
# Outline: (§1)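 Yeasts were tested by CLSI broth microdilution in RPMI-1640 buffered to pH 7.0 with MOPS, with compound from 250 down to 0.98 in DMSO stocks. Trays were held at 30 °C in a moist, dark chamber. MIC100, the lowest concentration giving total visual inhibition against the growth control, was read by eye at 48 h.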
# [2] = tested on: Saccharomyces cerevisiae; assay: Antifungal activity against Saccharomyces cerevisiae ATCC 9763 after 48 hrs by broth microdilution technique; format: functional; conditions: ATCC 9763, 48 h; outline: as §1
# [3] = tested on: Cryptococcus neoformans; assay: Antifungal activity against Cryptococcus neoformans ATCC 32264 after 48 hrs by broth microdilution technique; format: functional; conditions: ATCC 32264, 48 h; outline: as §1
# [4] = tested on: Aspergillus fumigatus; assay: Antifungal activity against Aspergillus fumigatus ATCC 26934 after 48 hrs by broth microdilution technique; format: functional; conditions: ATCC 26934, 48 h
# Outline: (§2)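 Moulds and dermatophytes were run by CLSI broth microdilution in MOPS-buffered RPMI-1640 at pH 7.0. Aspergillus was incubated at 30 °C and dermatophytes at 28–30 °C, in a moist, dark chamber. MIC100, the lowest concentration with no visible growth, was read visually at a time set by growth of the control fungus.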
# [5] = tested on: Aspergillus flavus; assay: Antifungal activity against Aspergillus flavus ATCC 9170 after 48 hrs by broth microdilution technique; format: functional; conditions: ATCC 9170, 48 h; outline: as §2
# [6] = tested on: Aspergillus niger; assay: Antifungal activity against Aspergillus niger ATCC 9029 after 48 hrs by broth microdilution technique; format: functional; conditions: ATCC 9029, 48 h; outline: as §2
# [7] = tested on: Nannizzia gypsea; assay: Antifungal activity against Microsporum gypseum CCC 115 after 48 hrs by broth microdilution technique; format: functional; conditions: CCC 115, 48 h; outline: as §2
# [8] = tested on: Trichophyton rubrum; assay: Antifungal activity against Trichophyton rubrum CCC 113 after 48 hrs by broth microdilution technique; format: functional; conditions: CCC 113, 48 h
# [9] = tested on: Trichophyton mentagrophytes; assay: Antifungal activity against Trichophyton mentagrophytes ATCC 9972 after 48 hrs by broth microdilution technique; format: functional; conditions: ATCC 9972, 48 h; outline: as §2
# [10] = tested on: Candida albicans; assay: Antifungal activity against Candida albicans CCC 125 after 48 hrs by broth microdilution technique; format: functional; conditions: CCC 125, 48 h
# [11] = tested on: Candida albicans; assay: Antifungal activity against Candida albicans CCC 126 after 48 hrs by broth microdilution technique; format: functional; conditions: CCC 126, 48 h
# [12] = tested on: Candida albicans; assay: Antifungal activity against Candida albicans CCC 127 after 48 hrs by broth microdilution technique; format: functional; conditions: CCC 127, 48 h
# [13] = tested on: Candida albicans; assay: Antifungal activity against Candida albicans CCC 128 after 48 hrs by broth microdilution technique; format: functional; conditions: CCC 128, 48 h
# [14] = tested on: Candida albicans; assay: Antifungal activity against Candida albicans CCC 129 after 48 hrs by broth microdilution technique; format: functional; conditions: CCC 129, 48 h
# [15] = tested on: Candida albicans; assay: Antifungal activity against Candida albicans CCC 130 after 48 hrs by broth microdilution technique; format: functional; conditions: CCC 130, 48 h
# [16] = tested on: Nakaseomyces glabratus; assay: Antifungal activity against Candida glabrata CCC 115 after 48 hrs by broth microdilution technique; format: functional; conditions: CCC 115, 48 h
# [17] = tested on: Candida parapsilosis; assay: Antifungal activity against Candida parapsilosis CCC 124 after 48 hrs by broth microdilution technique; format: functional; conditions: Lodderomyces parapsilosis, CCC 124, 48 h
# [18] = tested on: Pichia kudriavzevii; assay: Antifungal activity against Candida krusei CCC 117 after 48 hrs by broth microdilution technique; format: functional; conditions: CCC 117, 48 h
# [19] = tested on: Candida tropicalis; assay: Antifungal activity against Candida tropicalis CCC 131 after 48 hrs by broth microdilution technique; format: functional; conditions: CCC 131, 48 h
# [20] = tested on: Cryptococcus neoformans; assay: Antifungal activity against Cryptococcus neoformans IM 983040 after 48 hrs by broth microdilution technique; format: functional; conditions: IM 983040, 48 h
# Outline: (§3)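 C. neoformans was tested by 96-well RPMI-1640 microdilution, with DMSO-matched growth and sterility control wells. Plates were incubated 48 h at 30 °C in a moist, dark chamber and read at OD405. % inhibition = 100 − (CTW − SCW)/(GCW − SCW), in duplicate. For the clinical isolates, MIC80 and MIC50 are the lowest concentrations giving 80% and 50% inhibition.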
# [21] = tested on: Cryptococcus neoformans; assay: Antifungal activity against Cryptococcus neoformans IM 972724 after 48 hrs by broth microdilution technique; format: functional; conditions: IM 972724, 48 h; outline: as §3
# [22] = tested on: Cryptococcus neoformans; assay: Antifungal activity against Cryptococcus neoformans IM 042074 after 48 hrs by broth microdilution technique; format: functional; conditions: IM 042074, 48 h; outline: as §3
# [23] = tested on: Cryptococcus neoformans; assay: Antifungal activity against Cryptococcus neoformans IM 983036 after 48 hrs by broth microdilution technique; format: functional; conditions: IM 983036, 48 h; outline: as §3
# [24] = tested on: Cryptococcus neoformans; assay: Antifungal activity against Cryptococcus neoformans IM 00319 after 48 hrs by broth microdilution technique; format: functional; conditions: IM 00319, 48 h; outline: as §3
# [25] = tested on: Cryptococcus neoformans; assay: Antifungal activity against Cryptococcus neoformans IM 972751 after 48 hrs by broth microdilution technique; format: functional; conditions: IM 972751, 48 h; outline: as §3
# [26] = tested on: Candida albicans; assay: Antifungal activity against Candida albicans ATCC 10231 at 31.2 ug/ml after 24 hrs; format: functional; conditions: ATCC 10231, 24 h
# Outline: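 C. albicans was grown in 96-well RPMI-1640 broth microdilution with compound wells diluted from DMSO stocks. Growth wells with matched DMSO and sterility wells were included. After 24 h at 30 °C in a moist, dark chamber, OD405 was read. % inhibition = 100 − (CTW − SCW)/(GCW − SCW) OD, done in duplicate.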
# [27] = tested on: Candida albicans; assay: Antifungal activity against Candida albicans CCC 130 after 24 hrs by broth microdilution technique; conditions: CCC 130, 24 h
smiles,measurement,setting,value
Clc1cccc2ccc(-c3ccncc3)nc12,MIC,[1],> 250 µg/mL
same,MIC,[2],> 250 µg/mL
same,MFC,[3],250 µg/mL
same,MIC,[3],125 µg/mL
same,MIC,[4],> 250 µg/mL
same,MIC,[5],> 250 µg/mL
same,MIC,[6],> 250 µg/mL
same,MFC,[7],62 µg/mL
same,MIC,[7],31 µg/mL
same,MFC,[8],62 µg/mL
same,MIC,[8],31 µg/mL
same,MFC,[9],125 µg/mL
same,MIC,[9],62 µg/mL
Clc1ccc2nc(/C=C/c3cccnc3)ccc2c1,MIC,[1],> 250 µg/mL
same,MIC,[2],> 250 µg/mL
same,MIC,[3],> 250 µg/mL
same,MFC,[4],> 250 µg/mL
same,MIC,[4],250 µg/mL
same,MFC,[5],> 250 µg/mL
same,MIC,[5],250 µg/mL
same,MIC,[6],> 250 µg/mL
same,MFC,[7],> 250 µg/mL
same,MIC,[7],250 µg/mL
same,MFC,[8],> 250 µg/mL
same,MIC,[8],250 µg/mL
same,MFC,[9],> 250 µg/mL
same,MIC,[9],250 µg/mL
Clc1ccc2nc(/C=C/c3ccncc3)ccc2c1,MFC,[1],> 250 µg/mL
same,MIC,[1],125 µg/mL
same,MIC50,[1],15.6 µg/mL
same,MIC80,[1],31.2 µg/mL
same,MFC,[2],> 250 µg/mL
same,MIC,[2],125 µg/mL
same,MFC,[3],250 µg/mL
same,MIC,[3],125 µg/mL
same,MIC50,[3],15.6 µg/mL
same,MIC80,[3],31.2 µg/mL
same,MFC,[4],> 250 µg/mL
same,MIC,[4],250 µg/mL
same,MFC,[5],> 250 µg/mL
same,MIC,[5],250 µg/mL
same,MFC,[6],> 250 µg/mL
same,MIC,[6],250 µg/mL
same,MFC,[7],125 µg/mL
same,MIC,[7],62 µg/mL
same,MFC,[8],125 µg/mL
same,MIC,[8],62 µg/mL
same,MFC,[9],125 µg/mL
same,MIC,[9],62 µg/mL
same,MIC50,[10],31.2 µg/mL
same,MIC80,[10],125 µg/mL
same,MIC50,[11],31.2 µg/mL
same,MIC80,[11],62.5 µg/mL
same,MIC50,[12],31.2 µg/mL
same,MIC80,[12],62.5 µg/mL
same,MIC50,[13],62.5 µg/mL
same,MIC80,[13],125 µg/mL
same,MIC50,[14],31.2 µg/mL
same,MIC80,[14],62.5 µg/mL
same,MIC80,[15],62.5 µg/mL
same,MIC50,[16],> 250 µg/mL
same,MIC80,[16],> 250 µg/mL
same,MIC50,[17],> 250 µg/mL
same,MIC80,[17],> 250 µg/mL
same,MIC50,[18],> 250 µg/mL
same,MIC80,[18],> 250 µg/mL
same,MIC50,[19],31.2 µg/mL
same,MIC80,[19],125 µg/mL
same,MIC50,[20],15.6 µg/mL
same,MIC80,[20],62.5 µg/mL
same,MIC50,[21],31.2 µg/mL
same,MIC80,[21],62.5 µg/mL
same,MIC50,[22],15.6 µg/mL
same,MIC80,[22],62.5 µg/mL
same,MIC50,[23],7.8 µg/mL
same,MIC80,[23],62.5 µg/mL
same,MIC50,[24],31.2 µg/mL
same,MIC80,[24],62.5 µg/mL
same,MIC50,[25],15.6 µg/mL
same,MIC80,[25],31.2 µg/mL
same,inhibition at 31.2 µg/mL,[26],80%
same,MIC50,[27],31.2 µg/mL
C[C@@H]1[C@H](O)[C@@H](C)/C=C/C=C/C=C/C=C/C=C/C=C/C=C/[C@H](O[C@@H]2O[C@H](C)[C@@H](O)[C@H](N)[C@@H]2O)C[C@@H]2O[C@](O)(C[C@@H](O)C[C@@H](O)[C@H](O)CC[C@@H](O)C[C@@H](O)CC(=O)O[C@H]1C)C[C@H](O)[C@H]2C(=O)O [AMPHOTERICIN B],MIC,[1],0.98 µg/mL
same,MIC80,[1],1 µg/mL
same,MIC,[2],0.49 µg/mL
same,MIC,[3],0.25 µg/mL
same,MIC80,[3],0.25 µg/mL
same,MIC,[4],0.49 µg/mL
same,MIC,[5],0.49 µg/mL
same,MIC,[6],0.49 µg/mL
same,MIC,[7],0.12 µg/mL
same,MIC,[8],0.06 µg/mL
same,MIC,[9],0.06 µg/mL
same,MIC80,[10],0.78 µg/mL
same,MIC80,[11],1.56 µg/mL
same,MIC80,[12],0.78 µg/mL
same,MIC80,[13],1.56 µg/mL
same,MIC80,[14],0.78 µg/mL
same,MIC80,[15],0.5 µg/mL
same,MIC80,[16],0.39 µg/mL
same,MIC80,[17],0.78 µg/mL
same,MIC80,[18],0.39 µg/mL
same,MIC80,[19],0.5 µg/mL
same,MIC80,[20],0.13 µg/mL
same,MIC80,[21],0.06 µg/mL
same,MIC80,[22],0.25 µg/mL
same,MIC80,[23],0.13 µg/mL
same,MIC80,[24],0.25 µg/mL
same,MIC80,[25],0.25 µg/mL
CC(=O)N1CCN(c2ccc(OCC3COC(Cn4ccnc4)(c4ccc(Cl)cc4Cl)O3)cc2)CC1 (configuration not stated) [KETOCONAZOLE],MIC,[1],0.49 µg/mL
same,MIC,[2],0.49 µg/mL
same,MIC,[3],0.25 µg/mL
same,MIC,[4],0.49 µg/mL
same,MIC,[5],0.12 µg/mL
same,MIC,[6],0.25 µg/mL
same,MIC,[7],0.06 µg/mL
same,MIC,[8],0.03 µg/mL
same,MIC,[9],0.03 µg/mL
CN(C/C=C/C#CC(C)(C)C)Cc1cccc2ccccc12 [TERBINAFINE],MIC,[1],1.95 µg/mL
same,MIC,[2],3.9 µg/mL
same,MIC,[3],0.49 µg/mL
same,MIC,[4],0.98 µg/mL
same,MIC,[5],0.98 µg/mL
same,MIC,[6],1.96 µg/mL
same,MIC,[7],0.04 µg/mL
same,MIC,[8],0.01 µg/mL
same,MIC,[9],0.03 µg/mL

# Source: ChEMBL document CHEMBL2157922, “Synthesis and antifungal activity of diverse C-2 pyridinyl and pyridinylvinyl substituted quinolines” (2012)
